Test results: ChEMBL document CHEMBL1921709, “Synthesis and activity of new macrolones: conjugates between 6(7)-(2'-aminoethyl)-amino-1-cyclopropyl-3-carboxylic acid (2'-hydroxyethyl) amides and 4″-propenoyl-azithromycin” (2011)
In brackets after ≈: the same amount, converted by molar mass.

Legend:
Type in all cases: functional
[1] = test system: Streptococcus pneumoniae; experiment: Antibacterial activity against erythromycin-sensitive Streptococcus pneumoniae SP 030 by broth microdilution method
Summary of the method: (§1)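 Broth microdilution following CLSI guidelines, except that 5% horse serum replaced lysed blood in the Streptococcus medium. Two-fold serial dilutions of compound were used. Bacteria were first grown on appropriate agar plates. Read-out is growth inhibition, reported as MIC.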

[2] = test system: Streptococcus pneumoniae; experiment: Antibacterial activity against constitutive macrolide, lincosamide, streptogramin-resistant Streptococcus pneumoniae 58 spain by broth microdilution method
Summary of the method: (§2)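 CLSI broth microdilution MIC with automated double dilutions of compound. The medium was supplemented with 5% horse serum in place of lysed blood. Bacteria were pre-grown on appropriate agar plates.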

[3] = test system: Streptococcus pyogenes; experiment: Antibacterial activity against erythromycin-sensitive Streptococcus pyogenes 3565 by broth microdilution method; summary of the method: as §1
[4] = test system: Streptococcus pyogenes; experiment: Antibacterial activity against efflux-mediated macrolide-resistant Streptococcus pyogenes Finland 2 by broth microdilution method; summary of the method: as §2
[5] = test system: Staphylococcus aureus; experiment: Antibacterial activity against inducible macrolide, lincosamide and streptogramin B-resistant Staphylococcus aureus 90256/97 by broth microdilution method
Summary of the method: (§3)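 Standard CLSI broth microdilution MIC test with automated double dilutions of compound. Bacteria were pre-grown on appropriate agar plates.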

[6] = test system: Streptococcus pneumoniae; experiment: Antibacterial activity against inducible macrolide-resistant, constitutive lincosamide and streptogramin-resistant Streptococcus pneumoniae 134 GR M by broth microdilution method; summary of the method: as §2
[7] = test system: Streptococcus pyogenes; experiment: Antibacterial activity against constitutive macrolide, lincosamide, streptogramin-resistant Streptococcus pyogenes 166 GR-Micro by broth microdilution method; summary of the method: as §2
[8] = test system: Streptococcus pyogenes; experiment: Antibacterial activity against inducible macrolide-lincosamide-streptogramin B resistant Streptococcus pyogenes Finland 11 by broth microdilution method; summary of the method: as §2
[9] = test system: Staphylococcus aureus; experiment: Antibacterial activity against efflux-mediated macrolide-resistant Staphylococcus aureus PK1 by broth microdilution method; summary of the method: as §3
[10] = test system: Streptococcus pneumoniae; experiment: Antibacterial activity against efflux-mediated macrolide-resistant Streptococcus pneumoniae Ci137 by broth microdilution method; summary of the method: as §2
[11] = test system: Haemophilus influenzae; experiment: Antibacterial activity against Haemophilus influenzae ATCC 49247 by broth microdilution method
Summary of the method: (§4)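 Broth microdilution following CLSI guidelines, using two-fold serial dilutions of compound. Bacteria were first grown on appropriate agar plates. Read-out is growth inhibition, reported as MIC.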

[12] = test system: Staphylococcus aureus; experiment: Antibacterial activity against erythromycin-sensitive Staphylococcus aureus ATCC 13709 by broth microdilution method; summary of the method: as §4
[13] = test system: Moraxella catarrhalis; experiment: Antibacterial activity against Moraxella catarrhalis ATCC 23246 by broth microdilution method; summary of the method: as §4
[14] = test system: Staphylococcus aureus; experiment: Antibacterial activity against constitutive macrolide, lincosamide, streptogramin-resistant Staphylococcus aureus PK2 by broth microdilution method; summary of the method: as §3

CC(C)(C)OC(=O)NCCNc1cc2c(=O)c(C(=O)NCCO)cn(C3CC3)c2cc1Cl
MIC [1]: 16 µg/mL (≈ 34.4 µM)
MIC [2]: > 64 µg/mL
MIC [3]: 64 µg/mL (≈ 138 µM)
MIC [4]: > 64 µg/mL
MIC [5]: > 64 µg/mL
MIC [6]: > 64 µg/mL
MIC [7]: > 64 µg/mL
MIC [8]: > 64 µg/mL
MIC [9]: > 64 µg/mL
MIC [10]: > 64 µg/mL
MIC [11]: > 64 µg/mL
MIC [12]: > 64 µg/mL
MIC [13]: 32 µg/mL (≈ 68.8 µM)
MIC [14]: > 64 µg/mL

NCCNc1cc2c(cc1F)c(=O)c(C(=O)NCCO)cn2C1CC1
MIC [1]: > 64 µg/mL
MIC [2]: > 64 µg/mL
MIC [3]: > 64 µg/mL
MIC [4]: > 64 µg/mL
MIC [5]: > 64 µg/mL
MIC [6]: > 64 µg/mL
MIC [7]: > 64 µg/mL
MIC [8]: > 64 µg/mL
MIC [9]: > 64 µg/mL
MIC [10]: > 64 µg/mL
MIC [11]: > 64 µg/mL
MIC [12]: > 64 µg/mL
MIC [13]: > 64 µg/mL
MIC [14]: > 64 µg/mL

CC[C@H]1OC(=O)[C@H](C)[C@@H](O[C@H]2C[C@@](C)(OC)[C@@H](OC(=O)CCNCCNc3cc4c(=O)c(C(=O)NCCO)cn(C5CC5)c4cc3Cl)[C@H](C)O2)[C@H](C)[C@@H](O[C@@H]2O[C@H](C)C[C@H](N(C)C)[C@H]2O)[C@](C)(O)C[C@@H](C)CN(C)[C@H](C)[C@@H](O)[C@]1(C)O
MIC [1]: ≤ 0.125 µg/mL
MIC [2]: 16 µg/mL (≈ 13.7 µM)
MIC [3]: ≤ 0.125 µg/mL
MIC [4]: 4 µg/mL (≈ 3.43 µM)
MIC [5]: > 64 µg/mL
MIC [6]: 32 µg/mL (≈ 27.4 µM)
MIC [7]: 32 µg/mL (≈ 27.4 µM)
MIC [8]: 1 µg/mL (≈ 0.856 µM)
MIC [9]: > 64 µg/mL
MIC [10]: 2 µg/mL (≈ 1.71 µM)
MIC [11]: 4 µg/mL (≈ 3.43 µM)
MIC [12]: 4 µg/mL (≈ 3.43 µM)
MIC [13]: 0.5 µg/mL (≈ 0.428 µM)
MIC [14]: > 64 µg/mL

CC[C@H]1OC(=O)[C@H](C)[C@@H](O[C@H]2C[C@@](C)(OC)[C@@H](OC(=O)CCN(C)CCNc3ccc4c(c3)c(=O)c(C(=O)NCCO)cn4C3CC3)[C@H](C)O2)[C@H](C)[C@@H](O[C@@H]2O[C@H](C)C[C@H](N(C)C)[C@H]2O)[C@](C)(O)C[C@@H](C)CN(C)[C@H](C)[C@@H](O)[C@]1(C)O
MIC [1]: ≤ 0.125 µg/mL
MIC [2]: > 64 µg/mL
MIC [3]: 0.25 µg/mL (≈ 0.218 µM)
MIC [4]: 4 µg/mL (≈ 3.49 µM)
MIC [5]: > 64 µg/mL
MIC [6]: 4 µg/mL (≈ 3.49 µM)
MIC [7]: > 64 µg/mL
MIC [8]: 4 µg/mL (≈ 3.49 µM)
MIC [9]: 64 µg/mL (≈ 55.8 µM)
MIC [10]: 1 µg/mL (≈ 0.871 µM)
MIC [11]: 4 µg/mL (≈ 3.49 µM)
MIC [12]: 2 µg/mL (≈ 1.74 µM)
MIC [13]: 1 µg/mL (≈ 0.871 µM)
MIC [14]: > 64 µg/mL

CC[C@H]1OC(=O)[C@H](C)[C@@H](O[C@H]2C[C@@](C)(OC)[C@@H](OC(=O)CCNCCNc3ccc4c(c3)c(=O)c(C(=O)NCCO)cn4C3CC3)[C@H](C)O2)[C@H](C)[C@@H](O[C@@H]2O[C@H](C)C[C@H](N(C)C)[C@H]2O)[C@](C)(O)C[C@@H](C)CN(C)[C@H](C)[C@@H](O)[C@]1(C)O
MIC [1]: ≤ 0.125 µg/mL
MIC [2]: > 64 µg/mL
MIC [3]: 0.25 µg/mL (≈ 0.221 µM)
MIC [4]: 16 µg/mL (≈ 14.1 µM)
MIC [5]: > 64 µg/mL
MIC [6]: 32 µg/mL (≈ 28.2 µM)
MIC [7]: > 64 µg/mL
MIC [8]: 4 µg/mL (≈ 3.53 µM)
MIC [9]: > 64 µg/mL
MIC [10]: 4 µg/mL (≈ 3.53 µM)
MIC [11]: 8 µg/mL (≈ 7.06 µM)
MIC [12]: 4 µg/mL (≈ 3.53 µM)
MIC [13]: 0.5 µg/mL (≈ 0.441 µM)
MIC [14]: > 64 µg/mL

NCCNc1cc2c(=O)c(C(=O)NCCO)cn(C3CC3)c2cc1Cl
MIC [1]: 64 µg/mL (≈ 175 µM)
MIC [2]: > 64 µg/mL
MIC [3]: > 64 µg/mL
MIC [4]: > 64 µg/mL
MIC [5]: > 64 µg/mL
MIC [6]: > 64 µg/mL
MIC [7]: > 64 µg/mL
MIC [8]: > 64 µg/mL
MIC [9]: > 64 µg/mL
MIC [10]: > 64 µg/mL
MIC [11]: > 64 µg/mL
MIC [12]: > 64 µg/mL
MIC [13]: 64 µg/mL (≈ 175 µM)
MIC [14]: > 64 µg/mL

CC[C@H]1OC(=O)[C@H](C)[C@@H](O[C@H]2C[C@@](C)(OC)[C@@H](OC(=O)CCN(C)CCNc3cc4c(cc3F)c(=O)c(C(=O)NCCO)cn4C3CC3)[C@H](C)O2)[C@H](C)[C@@H](O[C@@H]2O[C@H](C)C[C@H](N(C)C)[C@H]2O)[C@](C)(O)C[C@@H](C)CN(C)[C@H](C)[C@@H](O)[C@]1(C)O
MIC [1]: ≤ 0.125 µg/mL
MIC [2]: > 64 µg/mL
MIC [3]: 0.5 µg/mL (≈ 0.429 µM)
MIC [4]: 16 µg/mL (≈ 13.7 µM)
MIC [5]: > 64 µg/mL
MIC [6]: 16 µg/mL (≈ 13.7 µM)
MIC [7]: > 64 µg/mL
MIC [8]: 16 µg/mL (≈ 13.7 µM)
MIC [9]: > 64 µg/mL
MIC [10]: 2 µg/mL (≈ 1.72 µM)
MIC [11]: 16 µg/mL (≈ 13.7 µM)
MIC [12]: 16 µg/mL (≈ 13.7 µM)
MIC [13]: 8 µg/mL (≈ 6.86 µM)
MIC [14]: > 64 µg/mL

CC[C@H]1OC(=O)[C@H](C)[C@@H](O[C@H]2C[C@@](C)(OC)[C@@H](OC(=O)CCNCCNc3cc4c(cc3F)c(=O)c(C(=O)NCCO)cn4C3CC3)[C@H](C)O2)[C@H](C)[C@@H](O[C@@H]2O[C@H](C)C[C@H](N(C)C)[C@H]2O)[C@](C)(O)C[C@@H](C)CN(C)[C@H](C)[C@@H](O)[C@]1(C)O
MIC [1]: ≤ 0.125 µg/mL
MIC [2]: 32 µg/mL (≈ 27.8 µM)
MIC [3]: ≤ 0.125 µg/mL
MIC [4]: 16 µg/mL (≈ 13.9 µM)
MIC [5]: > 64 µg/mL
MIC [6]: 64 µg/mL (≈ 55.6 µM)
MIC [7]: > 64 µg/mL
MIC [8]: 4 µg/mL (≈ 3.47 µM)
MIC [9]: > 64 µg/mL
MIC [10]: 4 µg/mL (≈ 3.47 µM)
MIC [11]: 4 µg/mL (≈ 3.47 µM)
MIC [12]: 4 µg/mL (≈ 3.47 µM)
MIC [13]: 0.5 µg/mL (≈ 0.434 µM)
MIC [14]: > 64 µg/mL

COC(=O)c1cn(C2CC2)c2cc(Cl)c(NCCNC(=O)OC(C)(C)C)cc2c1=O
MIC [1]: > 64 µg/mL
MIC [2]: > 64 µg/mL
MIC [3]: > 64 µg/mL
MIC [4]: > 64 µg/mL
MIC [5]: > 64 µg/mL
MIC [6]: > 64 µg/mL
MIC [7]: > 64 µg/mL
MIC [8]: > 64 µg/mL
MIC [9]: > 64 µg/mL
MIC [10]: > 64 µg/mL
MIC [11]: > 64 µg/mL
MIC [12]: > 64 µg/mL
MIC [13]: > 64 µg/mL
MIC [14]: > 64 µg/mL

CC[C@H]1OC(=O)[C@H](C)[C@@H](O[C@H]2C[C@@](C)(OC)[C@@H](O)[C@H](C)O2)[C@H](C)[C@@H](O[C@@H]2O[C@H](C)C[C@H](N(C)C)[C@H]2O)[C@](C)(O)C[C@@H](C)CN(C)[C@H](C)[C@@H](O)[C@]1(C)O [AZITHROMYCIN]
MIC [1]: ≤ 0.125 µg/mL
MIC [2]: > 64 µg/mL
MIC [3]: ≤ 0.125 µg/mL
MIC [4]: 8 µg/mL (≈ 10.7 µM)
MIC [5]: > 64 µg/mL
MIC [6]: > 64 µg/mL
MIC [7]: > 64 µg/mL
MIC [8]: 16 µg/mL (≈ 21.4 µM)
MIC [9]: > 64 µg/mL
MIC [10]: 8 µg/mL (≈ 10.7 µM)
MIC [11]: 1 µg/mL (≈ 1.34 µM)
MIC [12]: 0.5 µg/mL (≈ 0.668 µM)
MIC [13]: ≤ 0.125 µg/mL
MIC [14]: > 64 µg/mL

CC(C)(C)OC(=O)NCCNc1cc2c(cc1F)c(=O)c(C(=O)NCCO)cn2C1CC1
MIC [1]: 16 µg/mL (≈ 35.7 µM)
MIC [2]: > 64 µg/mL
MIC [3]: 16 µg/mL (≈ 35.7 µM)
MIC [4]: > 64 µg/mL
MIC [5]: > 64 µg/mL
MIC [6]: > 64 µg/mL
MIC [7]: > 64 µg/mL
MIC [8]: > 64 µg/mL
MIC [9]: > 64 µg/mL
MIC [10]: > 64 µg/mL
MIC [11]: > 64 µg/mL
MIC [12]: 64 µg/mL (≈ 143 µM)
MIC [13]: 16 µg/mL (≈ 35.7 µM)
MIC [14]: > 64 µg/mL

COC(=O)c1cn(C2CC2)c2cc(NCCNC(=O)OC(C)(C)C)c(F)cc2c1=O
MIC [1]: > 64 µg/mL
MIC [2]: > 64 µg/mL
MIC [3]: > 64 µg/mL
MIC [4]: > 64 µg/mL
MIC [5]: > 64 µg/mL
MIC [6]: > 64 µg/mL
MIC [7]: > 64 µg/mL
MIC [8]: > 64 µg/mL
MIC [9]: > 64 µg/mL
MIC [10]: > 64 µg/mL
MIC [11]: > 64 µg/mL
MIC [12]: > 64 µg/mL
MIC [13]: 8 µg/mL (≈ 19.1 µM)
MIC [14]: > 64 µg/mL
